The species named for experiment [1] is Homo sapiens. In words: Lysis of human erythrocytes at a concentration of 1 mM for 30 minutes at 37 degree C. The experiment is classed as functional. Summed up: (§1)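 Washed human erythrocytes (0.4 × 10⁸ cells) in phosphate-buffered saline with no protein in the medium; compound at 1 mM final; 30 min at 37 °C. Cells pelleted, then supernatant absorbance compared with freeze-thawed cells to give percent hemolysis.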

Another experiment concerns Plasmodium falciparum. In words: In vitro antimalarial activity against Plasmodium falciparum D10.
The species named for experiment [2] is Homo sapiens. In words: Compound was evaluated for the lysis of human erythrocytes at a concentration of 1 mM for 30 minutes at 37 degree C. The experiment is classed as functional. Summed up: as §1

Among the data in ChEMBL document CHEMBL1149128, “Novel endoperoxide antimalarials: synthesis, heme binding, and antimalarial activity” (J Med Chem, 2004) are Hemolysis and IC50 values, retold here.

As to `C[C@@H]1OO[C@H](CC(=O)OC23CC4CC(CC(C4)C2)C3)[C@@H]2O[C@@H]21`, in the experiment listed under Homo sapiens [1], the Hemolysis worked out at 4%. Moreover, in the experiment with Plasmodium falciparum, 5 µM corresponded to half-maximal inhibition (IC50).
As to `C[C@@H]1OO[C@H](CC(=O)OC23CC4CC(CC(C4)C2)C3)[C@H]2O[C@H]21`, the Hemolysis in the experiment listed under Homo sapiens [1] was 6%. Further, the IC50 with Plasmodium falciparum turned out to be 1.3 µM.
On the same counts, the results for `C1CCC([C@H]2OO[C@@H](C3CCCCC3)[C@H]3O[C@H]32)CC1` are 5% and 0.32 µM.
On the same counts, the results for `CCCCCCC[C@H]1OO[C@@H](CCC)[C@H]2O[C@H]21` are 51% and over 10 µM.
Taken in the same sequence, the figures for `C1=C[C@@H](C2CCCC2)OOC1` were 11% and over 10 µM.
`C1CCC([C@H]2OO[C@@H](C3CCCC3)[C@@H]3O[C@@H]32)C1`: the Hemolysis in the experiment listed under Homo sapiens [1] is listed as 8%. In addition, half-maximal inhibition with Plasmodium falciparum (IC50) required 0.5 µM.
In the experiment listed under Homo sapiens [1], `c1ccc([C@H]2OO[C@@H](C3CCCCC3)[C@@H]3O[C@@H]32)cc1` came in with a Hemolysis of 2%. The IC50 in the experiment with Plasmodium falciparum was over 10 µM.
On the same counts, the results for `CCCCCCC[C@@H]1C=C[C@H](CCC)OO1` are 62% and over 10 µM.
On the same counts, the results for `C1CCC([C@H]2OOC[C@@H]3O[C@@H]32)C1` are 1% and 1.4 µM.
Take `C1CCC([C@H]2OOC[C@@H]3O[C@@H]32)CC1`: the Hemolysis in the experiment listed under Homo sapiens [1] was 2%. This molecule had an IC50 in the experiment with Plasmodium falciparum of over 10 µM.
As for `C1C2CC3CC1CC([C@H]1OOC[C@@H]4O[C@@H]41)(C2)C3`, the Hemolysis in the experiment listed under Homo sapiens [1] stood at 41%. The same molecule came in with an IC50 with Plasmodium falciparum of 4 µM.
As to `O=C(C1CCCCC1)[C@H]1O[C@H]1[C@@H](O)C1CCCCC1`, the Hemolysis in the experiment listed under Homo sapiens [1] worked out at 8%. In the experiment with Plasmodium falciparum, this molecule came in with a concentration for half-maximal inhibition (IC50) of over 10 µM.
Molecule `c1ccc([C@H]2OO[C@@H](c3ccccc3)[C@@H]3O[C@@H]32)cc1` gave a Hemolysis in the experiment filed under Homo sapiens [1] of 5%. Besides, the IC50 in the experiment on Plasmodium falciparum is over 10 µM.
The molecule `C1CCC(C[C@H]2OOC[C@@H]3O[C@@H]32)CC1` gave a Hemolysis in the experiment listed under Homo sapiens [1] of 3%. Besides, the IC50 in the experiment on Plasmodium falciparum was over 10 µM.
Taken in the same sequence, the figures for `C1=C[C@H](C2CCCC2)OO[C@@H]1C1CCCC1` were 52% and 0.6 µM.
As for `C1=C[C@@H](C2CCCCC2)OOC1`, the Hemolysis in the experiment listed under Homo sapiens [1] was 100%. In the experiment with Plasmodium falciparum, the IC50 is 3.2 µM.
For the molecule `C1=C[C@H](C2CCCCC2)OO[C@@H]1C1CCCCC1`, the Hemolysis in the experiment filed under Homo sapiens [1] worked out at 100%. Also, in the experiment on Plasmodium falciparum, the IC50 worked out at 1.2 µM.
In turn, `C1CCC([C@H]2OOC[C@H]3O[C@@H]23)C1` registered a Hemolysis in the experiment filed under Homo sapiens [1] of 1%. The IC50 with Plasmodium falciparum worked out at 1.4 µM.
Taken in the same sequence, the figures for `C[C@H]1C=C[C@@H](CCCO)OO1` were 0% and 2.5 µM.
With `C1CC([C@H]2OO[C@@H](C3CCC3)[C@@H]3O[C@@H]32)C1`, the Hemolysis in the experiment listed under Homo sapiens [1] came out at 1%. In the experiment with Plasmodium falciparum, this molecule displayed an IC50 of 2.9 µM.
Turning to `CCCCCCC[C@H]1OO[C@@H](CCC)[C@@H]2O[C@@H]21`, in the experiment listed under Homo sapiens [1], the Hemolysis amounted to 47%. Besides, in the experiment on Plasmodium falciparum, the half-inhibitory concentration (IC50) was over 10 µM.
The molecule `C1=C[C@H](C2CCC2)OO[C@@H]1C1CCC1` gave a Hemolysis in the experiment filed under Homo sapiens [1] of 32%. For the same molecule, in the experiment on Plasmodium falciparum, the IC50 is over 10 µM.
`C1=C[C@@H](CC2CCCCC2)OOC1`: the Hemolysis in the experiment listed under Homo sapiens [1] was found to be 100%. In the experiment on Plasmodium falciparum, this molecule returned an IC50 of 9.5 µM.
`C1CCC(C[C@H]2OOC[C@H]3O[C@@H]23)CC1`: the Hemolysis in the experiment filed under Homo sapiens [1] turned out to be 6%. Moreover, half-maximal inhibition in the experiment with Plasmodium falciparum (IC50) required 2 µM.
Taken in the same sequence, the figures for `c1ccc(C2(c3ccccc3)OOCC3OC32)cc1` (stereo not given) were 1% and 5 µM.
Taken in the same sequence, the figures for `C1CC([C@H]2OO[C@@H](C3CCC3)[C@H]3O[C@H]32)C1` were 1% and 1.6 µM.
On the same counts, the results for `C[C@]12COO[C@H](c3ccccc3)[C@H]1O2` are 2% and over 10 µM.
In the experiment filed under Homo sapiens [1], `C[C@H]1C=C[C@@H](c2ccccc2)OO1` showed a Hemolysis of 32%. The same molecule had an IC50 with Plasmodium falciparum of over 10 µM.
Taken in the same sequence, the figures for `C1=C[C@H](c2ccccc2)OO[C@@H]1c1ccccc1` were 4% and 6 µM.
Taken in the same sequence, the figures for `C1=C[C@@H](C23C[C@H]4C[C@@H](C2)C[C@@H](C3)C4)OOC1` were 100% and 1.3 µM.
On the same counts, the results for `C[C@@H]1OO[C@H](c2ccccc2)[C@H]2O[C@H]21` are 2% and over 10 µM.
With `C1CCC([C@H]2OO[C@@H](C3CCCCC3)[C@@H]3O[C@@H]32)CC1`, in the experiment listed under Homo sapiens [1], the Hemolysis is given as 6%. In addition, in the experiment on Plasmodium falciparum, the IC50 turned out to be 0.5 µM.
With `C[C@H]1C=C[C@@H](CC(=O)OC23C[C@H]4C[C@@H](C2)C[C@@H](C3)C4)OO1`, the Hemolysis in the experiment filed under Homo sapiens [1] is 27%. The same molecule yielded an IC50 in the experiment on Plasmodium falciparum of 1 µM.
On the same counts, the results for `CCC[C@H]1C=C[C@@H](CCC)OO1` are 2% and over 10 µM.
On to `C1=C[C@H](C2CCCCC2)OO[C@@H]1c1ccccc1`, for which the Hemolysis in the experiment filed under Homo sapiens [1] is recorded as 9%. In the experiment with Plasmodium falciparum, this molecule gave an IC50 of 8.1 µM.
For `C1CCC([C@H]2OO[C@@H](C3CCCC3)[C@H]3O[C@H]32)C1`, the Hemolysis in the experiment filed under Homo sapiens [1] turned out to be 9%. In addition, the IC50 in the experiment with Plasmodium falciparum came out at 0.5 µM.
As for `O=C(c1ccccc1)[C@H]1O[C@H]1[C@@H](O)c1ccccc1` (stereo in doubt; 7j), the Hemolysis in the experiment listed under Homo sapiens [1] is on record as 2%.
As to `C[C@@H]1CC[C@H]2[C@@H](C)C(=O)O[C@@H]3O[C@@]4(C)CC[C@@H]1[C@]32OO4` [ARTEMISININ], the Hemolysis in the experiment filed under Homo sapiens [2] was 4%.
`CCN(CC)CCCC(C)Nc1ccnc2cc(Cl)ccc12` (stereo not given) [CHLOROQUINE] registered a Hemolysis in the experiment listed under Homo sapiens [1] of 1%.
